What is called chromatographic logD is lipophilicity estimated from chromatographic retention. The EC50 is the concentration needed to bring the measured effect to its halfway point. One may read the IC50 as the concentration needed to halve the response being measured. What is called AUC(0-t) is exposure summed from dosing to a finite time, without extrapolation to infinity. The term solubility denotes how much of the substance goes into solution per volume. As a reminder, the EC90 is the point of the concentration-response curve where the effect stands at 90%.

The nature of data set [1]: Plasma protein binding in CD rat at 5 uM after 4 hrs by rapid equilibrium dialysis method. The format is ADME, cell-free. To be noted: read-out: PPB (converted). A general note: In equilibrium dialysis free small molecules cross a membrane that holds back macromolecules.
The nature of data set [2]: Plasma protein binding in beagle dog at 5 uM after 4 hrs by rapid equilibrium dialysis method. To be noted: read-out: PPB (converted). The format is ADME, cell-free, Canis lupus familiaris.
Data set [3] in a line: Plasma protein binding in cynomolgus monkey at 5 uM after 4 hrs by rapid equilibrium dialysis method. The format is ADME, cell-free, Macaca fascicularis. As to conditions: read-out: PPB (converted).
Data set [4] in a line: Plasma protein binding in human at 5 uM after 4 hrs by rapid equilibrium dialysis method. Format: ADME, cell-free. As to conditions: read-out: PPB (converted).
Data set [5] can be described thus: Lipophilicity, log D of the compound by chromatographic analysis. The format is physicochemical. The method, boiled down: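 Lipophilicity was measured chromatographically and reported as ChromLogD; ≥6 replicates.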
The next data set relates to Huh-7. The data set can be described thus: Cytotoxicity against human HuH7 cells at 50 uM after 2 days by Cell Titer Glo assay. Format: cell-based. To be noted: huh-7, 48 h. Summed up:
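Huh7 cells were exposed to compound at 50 μM for 2 days and scored for cellular toxicity.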

For data set [6], the system named is Hepatitis C virus. The data set can be described thus: Antiviral activity against Hepatitis C virus genotype 1b expressing NS4B V105M mutant infected in human HuH7 cells after 48 hrs by luciferase reporter gene assay. The format is functional, organism-based, Hepacivirus hominis. To be noted: Huh-7, 48 h. On the technique in general: Reporter assays use an easily measured gene product as a stand-in for the process of interest.

The subject of data set [7] is Hepatitis C virus. Kind of data set: Antiviral activity against Hepatitis C virus genotype 1b infected in human HuH7 cells after 48 hrs by luciferase reporter gene assay. Format: functional, organism-based, Hepacivirus hominis. As to conditions: Huh-7, 48 h.
Data set [8] has as its system Hepatitis C virus. The data set can be described thus: Antiviral activity against Hepatitis C virus genotype 1a infected in human HuH7 cells after 48 hrs by luciferase reporter gene assay. The format is functional, organism-based, Hepacivirus hominis. As to conditions: subtype 1a, Huh-7, 48 h.
The nature of data set [9]: Displacement of [3H]-3-(1-(3-chloro-6-isopropyl-8-(trifluoromethyl)imidazo[1,2-a]pyridine-2-carbonyl)piperidin-4-yl)oxazolidin-2-one from HCV genotype 1b C-terminal His-tagged NS4B (1 to 261 aa) expressed in baculovirus infected SF9 cells after overnight incubation. More on the design: species or system Hepatitis C virus subtype 1b. In general terms: Loss of bound radioactivity is the signal in a displacement assay; it reports binding, not function.

The species named for the next data set is Rattus norvegicus. Kind of data set: Cardiovascular toxicity in rat after 7 days. Format: organism-based. To be noted: in vivo, 168 h.
Data set [10] is described as follows: AUC (0 to 24 hrs) in CD rat at 300 mg/kg, po by LC/MS/MS analysis. Format: ADME, organism-based. Further details: time < 24 hr, dose 300 mg/kg, route oral. As to conditions: plasma. The method, boiled down: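 CD rats were given a single oral dose of 300 mg/kg of parent suspension or of prodrug. Plasma was assayed for the parent drug and for uncleaved prodrug.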

Data set [11] in a line: Aqueous solubility in fasted state simulated intestinal fluid at pH 6.5 by LC/UV analysis. Format: physicochemical.
Data set [12] deals with Hepatitis C virus. Kind of data set: Antiviral activity against Hepatitis C virus genotype 1a. Format: functional, Hepacivirus hominis. To be noted: subtype 1a.

≈ marks a conversion by molar mass, not a printed value.

Consider `O=C(c1nc2c(C(F)(F)F)cc(C3CC3)cn2c1Cl)N1CCN([C@H]2CC[C@H](O)CC2)C(=O)C1`, for which the fraction unbound at 4 h, 5 µM in data set [1] was 0.2; in [2], 0.34; in data set [3] it was 0.23; in [4] it was 0.17. The same compound gave a chromatographic logD in [5] of 3.5. The Activity entry with Huh-7 is given as “Non-toxic”; in the data set listed under Rattus norvegicus it was “Toxic”. The figures for the EC50 with Hepatitis C virus [6], in the data set on Hepatitis C virus [7] and with Hepatitis C virus [8] were 730 nM, 7 nM and 1 nM, respectively. The compound further yielded an IC50 in [9] of 53 nM. In data set [10], this compound showed an AUC(0-t) at 24 h of 11300 ng·h/mL. The solubility in [11] was 11 µg/mL (≈ 22.7 µM). In the data set with Hepatitis C virus [12], this compound showed an EC90 of 29 nM.

These data come from ChEMBL document CHEMBL3124867, “Hepatitis C replication inhibitors that target the viral NS4B protein” (J Med Chem, 2014).
